Screening results: PubChem, Johns Hopkins Ion Channel Center
TRPC4 block: inhibitors of mouse TRPC4 channel; Q9QUQ5; HEK293 TRPC4beta/mu-opioid, DAMGO-evoked Fluo4 calcium flux; stronger effect = lower value; B-score at 10 µM; hit rate 0.39% among 300,000;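 active = B-score over 3 SD under the library average, no early fluorescence shift, positive overall ratio signal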
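Signal: kinetic Fluo4 fluorescence imaging of calcium influx. Material: stable TRPC4beta/mu-opioid receptor HEK293 cells. Probe or stimulus: DAMGO in two steps, submaximal then maximal.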
TRPC4 act: opens the mouse TRPC4 cation channel. hit rate 0.49% among 310,000. HEK293 TRPC4beta/mu-opioid, Fluo4 calcium fluorescence; stronger effect = higher value. B-score at 10 µM. Q9QUQ5;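 active = B-score above 5 SD of library B-scores, and initial fluorescence ratio not above library mean plus 5 SD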;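 also: positive B-score marks a calcium rise read as TRPC4 activation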
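System – HEK293 cells stably co-expressing mouse TRPC4beta and mu-opioid receptor · Signal – Fluo4 calcium-sensitive dye fluorescence, kinetic, 1 Hz baseline · Benchmarks – buffer (low) and maximal DAMGO (high) · Read-out – B score of integrated fluorescence ratio per well · Incubation – dye loading 45 min room temperature, 110 s kinetic read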
TRPC6 activator: activators of mouse TRPC6 channel; Q61143; HEK293-TRPC6 membrane potential dye fluorescence; stronger effect = higher value; B-score at 10 µM; AID 2550; hit rate 0.13% among 310,000;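 active = B-score of the integrated fluorescence ratio above library mean plus 3 SD, and starting fluorescence ratio within library mean plus 5 SD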;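 also: higher score means more depolarization so channel activation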
Target sequence (Q61143 whole entry, looked up): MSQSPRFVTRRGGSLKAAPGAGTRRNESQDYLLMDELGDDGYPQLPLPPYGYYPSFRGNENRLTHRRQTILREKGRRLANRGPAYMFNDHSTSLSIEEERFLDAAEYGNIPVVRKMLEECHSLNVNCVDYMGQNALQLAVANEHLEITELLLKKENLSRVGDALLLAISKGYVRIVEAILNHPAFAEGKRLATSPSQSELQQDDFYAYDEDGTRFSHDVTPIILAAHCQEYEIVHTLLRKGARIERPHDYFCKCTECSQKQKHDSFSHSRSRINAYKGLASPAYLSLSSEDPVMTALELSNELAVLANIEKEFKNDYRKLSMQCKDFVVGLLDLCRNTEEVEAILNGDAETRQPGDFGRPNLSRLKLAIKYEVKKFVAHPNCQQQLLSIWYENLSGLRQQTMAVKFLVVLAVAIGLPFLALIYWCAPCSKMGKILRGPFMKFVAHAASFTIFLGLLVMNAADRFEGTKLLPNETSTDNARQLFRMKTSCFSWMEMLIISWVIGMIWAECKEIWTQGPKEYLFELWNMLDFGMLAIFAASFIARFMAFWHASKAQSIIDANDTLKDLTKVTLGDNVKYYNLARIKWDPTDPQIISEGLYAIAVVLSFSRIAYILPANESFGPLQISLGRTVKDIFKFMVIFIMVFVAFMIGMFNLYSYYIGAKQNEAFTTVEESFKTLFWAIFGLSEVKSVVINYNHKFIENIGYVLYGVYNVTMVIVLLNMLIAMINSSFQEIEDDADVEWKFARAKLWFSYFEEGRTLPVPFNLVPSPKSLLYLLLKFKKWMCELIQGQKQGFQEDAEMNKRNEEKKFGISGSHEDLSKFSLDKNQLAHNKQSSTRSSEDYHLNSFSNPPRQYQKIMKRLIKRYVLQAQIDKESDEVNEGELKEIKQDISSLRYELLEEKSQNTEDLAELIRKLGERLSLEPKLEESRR
TRPC6 inh: inhibitors of mouse TRPC6 channel. Q61143. HEK293-TRPC6, membrane potential dye, ACh-evoked depolarization; stronger effect = lower value. B-score at 10 µM. hit rate 1.1% among 310,000. AID 2553;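 active = B-score under library mean minus 3 SD, initial fluorescence not abnormally high, positive integrated signal ratio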;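 also: B-score derived from integrated fluorescence ratio over the kinetic read; more negative B-score means stronger inhibition of depolarization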
TRPC4 potent: allosteric potentiators of mouse TRPC4 channel; AID 2227; B-score at 10 µM; hit rate 0.42% among 310,000; Q9QUQ5; HEK293 TRPC4beta/mu-opioid, DAMGO EC20, Fluo-4 Ca2+ flux; stronger effect = higher value;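 active = B-score of calcium response area above 5 SD of library B-scores, with initial fluorescence ratio within 5 SD of library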;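 also: B-score of integrated fluorescence ratio over time as area under calcium response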
TRPC4 sel inh 2: mouse TRPC4 off-target activity of TRPC6 inhibitors, second screen | shares compounds with TRPC6 inh | inhibition, % at 10 µM | HEK293 TRPC4/MOR, membrane potential dye fluorescence; channel activated by saturating DAMGO dose | hit rate 42% among 920;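 active = compounds whose fluorescence signal differed from control wells by over 3 SD, either direction, in both duplicate plates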
TRPC4 spec: selectivity of TRPC6 inhibitors: effect on mouse TRPC4 | AID 2777 | shares compounds with TRPC6 inh | hit rate 61% among 920 | activity change, negative = inhibition, % at 10 µM | HEK293 TRPC4/mu-opioid, membrane potential fluorescence;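 active = rise or fall in signal beyond 3 SD of buffer-only wells in both replicate plates, either sign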;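 also: integrated kinetic ratio of fluorescence range over baseline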
HEK293 MPD ctr 2-1: second check of TRPC6 inhibitor effects in parental HEK293 cells | hit rate 31% among 920 | signal change vs control, % at 10 µM | parental HEK293 membrane potential dye fluorescence; maximal acetylcholine challenge after compound addition | shares compounds with TRPC6 inh | AID 2779;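 active = membrane potential signal moving either way by over 3 SD of the maximum-effect control, in both duplicate plates, meaning non-specific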
HEK293 MPD ctr-1: parental HEK293 nonspecific activity of TRPC6 inhibitors; parental HEK293 membrane potential dye fluorescence; AID 2780; shares compounds with TRPC6 inh; membrane potential signal change, % at 10 µM; hit rate 60% among 920;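 active = membrane potential signal shifting up or down by more than 3 SD of buffer-only wells, on both duplicate plates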
HEK293 MPD ctr-2: checks TRPC6 modulator effects in parental HEK293 cells; membrane potential signal change, % at 10 µM; membrane potential dye fluorescence; hit rate 51% among 2,400; shares compounds with TRPC6 inh;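 active = membrane potential signal moves up or down beyond 5 SD from buffer-only wells, on both duplicate plates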
HEK293 MPD ctr 2-2: second check of TRPC6 modulator effects in parental HEK293 cells; shares compounds with TRPC6 inh; membrane potential dye fluorescence; after compound, maximal acetylcholine stimulation; inhibition, % at 10 µM; hit rate 14% among 2,400; AID 488926;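 active = membrane potential signal drops by more than 5 SD from the mean control signal, in both duplicate plates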;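 also: plate controls were acetylcholine ECmax control wells for no effect and buffer only wells for full effect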
TRPC4 ctr mod: tests whether TRPC6 modulators also affect mouse TRPC4. HEK293 TRPC4/mu-opioid, membrane potential fluorescence. hit rate 69% among 2,400. AID 488927. percent change from control (negative = decrease, positive = increase), % at 10 µM. shares compounds with TRPC6 inh;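 active = membrane potential signal moved up or down beyond 5 SD of buffer control wells, in both duplicate plates, actives on both sides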;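 also: plate controls were assay buffer wells for no effect and DAMGO maximal-effect wells for full effect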
TRPC4/MOR inh 2: second selectivity test of TRPC6 modulators against mouse TRPC4; shares compounds with TRPC6 inh; hit rate 55% among 2,400; inhibition, % at 10 µM; HEK293 TRPC4/mu-opioid, membrane potential dye fluorescence; stimulated with maximal-effect DAMGO; AID 488928;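 active = drop in membrane potential signal beyond 5 SD of the control wells in both duplicate plates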;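 also: TRPC4 counter screen for TRPC6 hits run under conditions tuned for TRPC6 not TRPC4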
TRPC6 block conf: confirmation of mouse TRPC6 inhibitors; HEK293-TRPC6, membrane potential dye, ACh-evoked depolarization; AID 488960; hit rate 43% among 3,300; shares compounds with TRPC6 inh; inhibition, % at 10 µM;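 active = fluorescence ratio falls more than 5 SD below the full-stimulation control mean, in both duplicate runs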;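 also: integrated fluorescence ratio of peak minus minimum over baseline after agonist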
TRPC6 act confirm: confirmation of mouse TRPC6 activators; hit rate 11% among 2,800; activation, % at 10 µM; HEK293-TRPC6 membrane potential dye fluorescence, FDSS; shares compounds with TRPC6 inh;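 active = ratio signal rise beyond 5 SD above unstimulated control wells' mean, seen in both duplicate runs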;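 also: plate controls were buffer EC0 wells for no effect and acetylcholine ECmax response for full effect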
An asterisk follows results filed as active. This is a sample that favours compounds with a hit; in the whole collection about 2.3% have one here.

For CCc1ccc(/C=C2/Sc3ccccc3N(CC(=O)NCC3CCCO3)C2=O)cc1 (stereo not given) the results were TRPC4 block inactive, TRPC4 act inactive, TRPC6 activator inactive, TRPC6 inh inactive and TRPC4 potent inactive.
`Cc1ccc[n+](CC(=O)c2cc3ccccc3oc2=O)c1` gave TRPC4 block inactive, TRPC4 act inactive, TRPC6 activator inactive, TRPC6 inh -6.5*, TRPC4 potent inactive, HEK293 MPD ctr-2 -76%*, HEK293 MPD ctr 2-2 inactive, TRPC4 ctr mod -22%*, TRPC4/MOR inh 2 inactive, TRPC6 block conf 70%* and TRPC6 act confirm inactive.
Screening CCOC(=O)CN1C(=O)C(=O)N(Cc2c(Cl)cccc2Cl)C1=O returned TRPC4 block inactive, TRPC4 act inactive, TRPC6 activator inactive, TRPC6 inh -5.6*, TRPC4 potent inactive, HEK293 MPD ctr-2 inactive, HEK293 MPD ctr 2-2 inactive, TRPC4 ctr mod inactive, TRPC4/MOR inh 2 inactive, TRPC6 block conf inactive and TRPC6 act confirm inactive.
CCOC(=O)C1(CCOc2ccccc2)CCN(Cc2cnc(SC)nc2)CC1 was read as TRPC4 block inactive, TRPC4 act inactive, TRPC6 activator inactive, TRPC6 inh inactive and TRPC4 potent inactive.
Screening COc1cccc2c3c(c(C)nc12)CCN3c1ccccc1 returned TRPC4 block inactive, TRPC4 act inactive, TRPC6 activator inactive, TRPC6 inh -8.5*, TRPC4 potent inactive, HEK293 MPD ctr-2 -182%*, HEK293 MPD ctr 2-2 inactive, TRPC4 ctr mod -33%*, TRPC4/MOR inh 2 72%*, TRPC6 block conf 68%* and TRPC6 act confirm inactive.
Screening CC1CCN(S(=O)(=O)c2ccc3c(ccn3CCC(=O)N3CCCCC3)c2)CC1 returned TRPC4 block inactive, TRPC4 act inactive, TRPC6 activator inactive, TRPC6 inh -6.2*, TRPC4 potent inactive, HEK293 MPD ctr-2 inactive, HEK293 MPD ctr 2-2 inactive, TRPC4 ctr mod 9.5%*, TRPC4/MOR inh 2 inactive and TRPC6 block conf 78%*.
For COc1ccc(N(C(=O)c2cccnc2)S(=O)(=O)c2cc(OC)ccc2OC)cc1 the results were TRPC4 block inactive, TRPC4 act inactive, TRPC6 activator inactive, TRPC6 inh inactive and TRPC4 potent inactive.
Screening O=C(COC(=O)c1ccccc1C(=O)c1ccccc1)NCCc1ccccc1 returned TRPC4 block inactive, TRPC4 act inactive, TRPC6 activator inactive, TRPC6 inh inactive and TRPC4 potent inactive.
Cc1cc(-c2ccccc2)nc(N2CCN(c3ccccn3)CC2)n1 was read as TRPC4 block inactive, TRPC4 act inactive, TRPC6 activator inactive, TRPC6 inh inactive and TRPC4 potent inactive.
Screening COc1ccc(CCNS(=O)(=O)c2cnc(Cl)c(Br)c2)cc1OC returned TRPC4 block inactive, TRPC4 act inactive, TRPC6 activator inactive, TRPC6 inh inactive and TRPC4 potent inactive.
`COc1ccccc1NC(=O)Nc1ccc2c(c1)CCC2` gave TRPC4 block inactive, TRPC4 act inactive, TRPC6 activator inactive, TRPC6 inh -5*, TRPC4 potent inactive, HEK293 MPD ctr-2 inactive, HEK293 MPD ctr 2-2 inactive, TRPC4 ctr mod inactive, TRPC4/MOR inh 2 inactive, TRPC6 block conf inactive and TRPC6 act confirm inactive.
Screening Cc1c(C)[n+](=O)c2c(n1[O-])CCCCC2 returned TRPC4 block inactive, TRPC4 act inactive, TRPC6 activator inactive, TRPC6 inh -7.7*, TRPC4 potent inactive, TRPC4 sel inh 2 inactive, TRPC4 spec inactive, HEK293 MPD ctr 2-1 inactive, HEK293 MPD ctr-1 inactive, TRPC6 block conf inactive and TRPC6 act confirm inactive.
N=c1c(C(=O)NC2CCCCC2)cc2c(=O)n3ccccc3nc2n1Cc1cccnc1 was read as TRPC4 block inactive, TRPC4 act inactive, TRPC6 activator inactive, TRPC6 inh -5.5*, TRPC4 potent inactive, HEK293 MPD ctr-2 -84%*, HEK293 MPD ctr 2-2 inactive, TRPC4 ctr mod -24%*, TRPC4/MOR inh 2 30%*, TRPC6 block conf 36%* and TRPC6 act confirm inactive.
`COc1cccc2sc(N(CCN(C)C)C(=O)c3ccc(S(=O)(=O)N4CCCC4)cc3)nc12` gave TRPC4 block inactive, TRPC4 act inactive, TRPC6 activator inactive, TRPC6 inh inactive and TRPC4 potent inactive.
CCCn1c(NCc2ccc3c(c2)OCO3)nc2ccccc21 was read as TRPC4 block inactive, TRPC4 act inactive, TRPC6 activator inactive, TRPC6 inh -5.2*, TRPC4 potent inactive, HEK293 MPD ctr-2 inactive, HEK293 MPD ctr 2-2 inactive, TRPC4 ctr mod 8.0%*, TRPC4/MOR inh 2 74%*, TRPC6 block conf 44%* and TRPC6 act confirm inactive.
For Cc1sc2cc3c(c(C(=O)c4ccccc4)[n+]2c1C)-c1cccc2cccc-3c12 the results were TRPC4 block -6*, TRPC4 act inactive, TRPC6 activator inactive, TRPC6 inh -8.6*, TRPC4 potent inactive, TRPC4 sel inh 2 inactive, TRPC4 spec -28%*, HEK293 MPD ctr 2-1 inactive, HEK293 MPD ctr-1 -502%*, TRPC6 block conf inactive and TRPC6 act confirm inactive.
